Among the data in ChEMBL document CHEMBL1153628, “HCV NS5B polymerase inhibitors 2: Synthesis and in vitro activity of (1,1-dioxo-2H-[1,2,4]benzothiadiazin-3-yl) azolo[1,5-a]pyridine and azolo[1,5-a]pyrimidine derivatives” (Bioorg Med Chem Lett, 2009) are CC50, IC50 and EC50 values, retold here.

The nature of series [1]: Cytotoxicity against human HuH7 cells. In kind it is cell-based, Huh-7. In short, it runs like this: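 Huh-7 cells stably carrying luc/neo ET replicon, grown in DMEM with 10% fetal calf serum, seeded at 5 × 10³ cells/well. DMSO serial dilutions were added ~24 h after plating (final DMSO 1%), with exposure for 46–50 h. Luminescence vs log concentration was fitted to a 4-parameter logistic to give EC50 and CC50.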

Series [2] in a line: Inhibition of HCV isolate HC-J4 NS5B deltaC21 polymerase. Also noted: species or system Hepatitis C virus isolate HC-J4. A digest of the protocol:
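Inhibitor was preincubated 5 min, then 250 nM 5′-biotin-rU₁₂ primer, poly-rA template, UTP and ³H-UTP were added (5% DMSO). After 2 h, SPA beads/EDTA stop, then CsCl for 1 h, then scintillation count. IC50 by 4-parameter logistic fit.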

A further series has as its system Hepatitis C virus. Nature of the series: Antiviral activity against HCV 1b infected in human Huh7 cells after 46-50 hrs by luc/neo ET replicon assay. As to conditions: genotype 1b, Huh-7, 46-50 h. A general note: A replicon is a self-replicating genome or part of one, used to study replication in cells.

The CC50 is the concentration at which the toxic effect on the cells reaches its halfway point. For orientation: IC50 means the midpoint of a concentration-inhibition curve. A higher IC50 goes with weaker potency in that assay. For orientation: EC50 means the concentration needed to bring the measured effect to its halfway point. High values mean weaker potency, low ones greater potency. In the case of `CC(C)CC[C@@]1(C)C(=O)C(C2=NS(=O)(=O)c3cc(NS(C)(=O)=O)ccc3N2)=C(O)c2cccn21`, the CC50 in series [1] stood at 19.5 µM. Besides, the IC50 in series [2] is under 0.005 µM. This molecule also displayed an EC50 in the series with Hepatitis C virus of 0.15 µM.
On the same counts, the results for `CC(C)CC[C@]1(C)C(=O)C(C2=NS(=O)(=O)c3cc(NS(C)(=O)=O)ccc3N2)=C(O)c2cccn21` are 170 µM, 0.15 µM and 4.9 µM.
In the case of `CC(C)CCC1(C)C(=O)C(C2=NS(=O)(=O)c3cc(NS(C)(=O)=O)ccc3N2)=C(O)c2ccnn21` (centres undefined), the CC50 in series [1] is over 100 µM. The IC50 in series [2] is under 0.005 µM. Further, the EC50 with Hepatitis C virus stood at 1.1 µM.
Molecule `CS(=O)(=O)Nc1ccc2c(c1)S(=O)(=O)N=C(c1c(O)n3nccc3n(Cc3ccccc3)c1=O)N2` had a CC50 in series [1] of over 100 µM. Moreover, the IC50 in series [2] was under 0.005 µM. In the series with Hepatitis C virus, this molecule displayed an EC50 of 4 µM.
As to `CC(C)CCn1c(=O)c(C2=NS(=O)(=O)c3cc(NS(C)(=O)=O)ccc3N2)c(O)n2nccc12`, the CC50 in series [1] is over 100 µM. The IC50 in series [2] is under 0.005 µM. Besides, the EC50 in the series with Hepatitis C virus turned out to be 0.55 µM.
Molecule `Cc1cc2n(CCC(C)C)c(=O)c(C3=NS(=O)(=O)c4cc(NS(C)(=O)=O)ccc4N3)c(O)n2n1` registered a CC50 in series [1] of over 100 µM. In series [2], this molecule had an IC50 of under 0.005 µM. Moreover, a half-maximal response in the series with Hepatitis C virus (EC50) required 1.7 µM.
On the same counts, the results for `CC(C)CCn1c(=O)c(C2=NS(=O)(=O)c3cc(NS(C)(=O)=O)ccc3N2)c(O)n2ccnc12` are over 1 µM, under 0.005 µM and 0.55 µM.
With `CC(C)CCC1(C)C(=O)C(C2=NS(=O)(=O)c3cc(NS(C)(=O)=O)ccc3N2)=C(O)c2cncn21` (centres undefined), in series [1], the CC50 was over 100 µM. This molecule came in with an IC50 in series [2] of under 0.005 µM. This molecule yielded an EC50 with Hepatitis C virus of 6.6 µM.
`CC(C)CCC1(C)C(=O)C(C2=NS(=O)(=O)c3cc(NS(C)(=O)=O)ccc3N2)=C(O)c2cccn21` (centres undefined) showed a CC50 in series [1] of over 100 µM. Besides, the IC50 in series [2] is under 0.005 µM. Also, the EC50 with Hepatitis C virus came to 0.23 µM.
`CS(=O)(=O)Nc1ccc2c(c1)S(=O)(=O)N=C(c1c(O)n3nccc3n(Cc3ccc(F)cc3)c1=O)N2` came in with a half-maximal cytotoxic concentration (CC50) in series [1] of over 100 µM. In series [2], this molecule registered an IC50 of under 0.005 µM. The EC50 with Hepatitis C virus was 12 µM.
In turn, `CS(=O)(=O)Nc1ccc2c(c1)S(=O)(=O)N=C(c1c(O)n3nccc3n(CCc3ccc(F)cc3)c1=O)N2` had a CC50 in series [1] of over 100 µM. In series [2], the IC50 was 0.018 µM. In addition, in the series on Hepatitis C virus, the EC50 was over 100 µM.
The molecule `CC(C)CCn1c(=O)c(C2=NS(=O)(=O)c3cc(NS(C)(=O)=O)ccc3N2)c(O)n2ncnc12` registered a CC50 in series [1] of over 100 µM. Further, in series [2], the IC50 is under 0.005 µM. For the same molecule, it took 6.7 µM to reach a half-maximal effect in the series on Hepatitis C virus (EC50).
Regarding `CC(C)CCn1c(=O)c(C2=NS(=O)(=O)c3cc(NS(C)(=O)=O)ccc3N2)c(O)n2nc(C3CC3)cc12`, in series [1], the CC50 is over 100 µM. Further, the IC50 in series [2] was determined as 0.009 µM. Moreover, the concentration giving a half-maximal response (EC50) in the series on Hepatitis C virus is over 20 µM.
